Data reported in ChEMBL document CHEMBL2073862, “Localization of organic anion transporting polypeptides in the rat and human ciliary body epithelium” (Exp Eye Res, 2005).
One block for each molecule: values may come before it.

Columns and labels:
[1] = biological target: T1, Solute carrier organic anion transporter family member 1C1 (Homo sapiens, UniProt Q9NYB5); assay: (§1) TP_TRANSPORTER: uptake in Xenopus laevis oocytes; assay type: functional, cell-based; settings: oocyte
T1 sequence (Q9NYB5 whole entry): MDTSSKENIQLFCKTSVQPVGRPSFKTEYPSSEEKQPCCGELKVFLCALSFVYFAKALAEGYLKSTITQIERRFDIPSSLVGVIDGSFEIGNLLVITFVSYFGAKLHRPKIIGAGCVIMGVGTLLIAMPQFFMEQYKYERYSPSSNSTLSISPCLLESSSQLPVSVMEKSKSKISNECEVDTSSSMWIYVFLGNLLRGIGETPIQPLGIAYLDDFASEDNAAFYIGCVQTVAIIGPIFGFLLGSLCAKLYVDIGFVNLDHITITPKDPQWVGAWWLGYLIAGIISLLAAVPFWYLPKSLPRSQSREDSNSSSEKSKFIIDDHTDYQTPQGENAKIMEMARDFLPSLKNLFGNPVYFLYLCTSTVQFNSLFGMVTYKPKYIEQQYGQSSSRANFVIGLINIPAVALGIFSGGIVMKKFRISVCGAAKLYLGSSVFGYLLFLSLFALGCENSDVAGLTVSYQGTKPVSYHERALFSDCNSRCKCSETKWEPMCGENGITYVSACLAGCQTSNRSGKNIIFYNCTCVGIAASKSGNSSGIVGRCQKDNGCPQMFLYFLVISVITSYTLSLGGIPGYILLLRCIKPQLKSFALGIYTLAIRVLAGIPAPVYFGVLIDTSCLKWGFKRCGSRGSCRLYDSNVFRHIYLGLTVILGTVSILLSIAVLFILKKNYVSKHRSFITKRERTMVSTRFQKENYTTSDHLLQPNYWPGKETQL
How it was run: (§2)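 Oocytes were injected with 5 ng of cRNA for human OATP1A2, 1C1, 2B1, 3A1 or 4A1, or with water, then cultured 3 days. Radioactivity was counted by scintillation, water-injected uptake was subtracted, and Km came from nonlinear regression of 12–15 oocytes.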

[2] = biological target: T2, Solute carrier organic anion transporter family member 2B1 (Homo sapiens, UniProt O94956); assay: as §1; assay type: functional, cell-based; settings: oocyte; how it was run: as §2
T2 sequence (O94956 whole entry): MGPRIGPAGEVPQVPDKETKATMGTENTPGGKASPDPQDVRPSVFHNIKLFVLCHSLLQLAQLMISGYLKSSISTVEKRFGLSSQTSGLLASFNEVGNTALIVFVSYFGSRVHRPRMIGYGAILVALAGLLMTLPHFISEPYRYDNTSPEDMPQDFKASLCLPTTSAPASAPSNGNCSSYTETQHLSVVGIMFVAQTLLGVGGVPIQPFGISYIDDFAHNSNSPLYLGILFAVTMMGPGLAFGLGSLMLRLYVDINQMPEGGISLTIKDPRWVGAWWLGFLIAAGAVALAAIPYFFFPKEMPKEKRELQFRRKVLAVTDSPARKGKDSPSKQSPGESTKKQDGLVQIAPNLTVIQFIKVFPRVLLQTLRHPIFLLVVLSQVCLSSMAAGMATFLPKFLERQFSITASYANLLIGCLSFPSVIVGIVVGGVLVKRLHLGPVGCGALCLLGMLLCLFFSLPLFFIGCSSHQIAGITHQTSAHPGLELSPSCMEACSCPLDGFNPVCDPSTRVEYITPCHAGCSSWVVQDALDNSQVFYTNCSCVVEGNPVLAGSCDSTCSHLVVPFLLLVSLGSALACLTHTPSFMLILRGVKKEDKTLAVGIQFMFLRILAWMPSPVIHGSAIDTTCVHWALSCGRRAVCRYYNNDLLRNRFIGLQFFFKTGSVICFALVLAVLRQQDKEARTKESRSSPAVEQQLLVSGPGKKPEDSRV

[3] = biological target: T3, Solute carrier organic anion transporter family member 3A1 (Homo sapiens, UniProt Q9UIG8); assay: as §1; assay type: functional, cell-based; settings: oocyte; how it was run: as §2
T3 sequence (Q9UIG8 whole entry): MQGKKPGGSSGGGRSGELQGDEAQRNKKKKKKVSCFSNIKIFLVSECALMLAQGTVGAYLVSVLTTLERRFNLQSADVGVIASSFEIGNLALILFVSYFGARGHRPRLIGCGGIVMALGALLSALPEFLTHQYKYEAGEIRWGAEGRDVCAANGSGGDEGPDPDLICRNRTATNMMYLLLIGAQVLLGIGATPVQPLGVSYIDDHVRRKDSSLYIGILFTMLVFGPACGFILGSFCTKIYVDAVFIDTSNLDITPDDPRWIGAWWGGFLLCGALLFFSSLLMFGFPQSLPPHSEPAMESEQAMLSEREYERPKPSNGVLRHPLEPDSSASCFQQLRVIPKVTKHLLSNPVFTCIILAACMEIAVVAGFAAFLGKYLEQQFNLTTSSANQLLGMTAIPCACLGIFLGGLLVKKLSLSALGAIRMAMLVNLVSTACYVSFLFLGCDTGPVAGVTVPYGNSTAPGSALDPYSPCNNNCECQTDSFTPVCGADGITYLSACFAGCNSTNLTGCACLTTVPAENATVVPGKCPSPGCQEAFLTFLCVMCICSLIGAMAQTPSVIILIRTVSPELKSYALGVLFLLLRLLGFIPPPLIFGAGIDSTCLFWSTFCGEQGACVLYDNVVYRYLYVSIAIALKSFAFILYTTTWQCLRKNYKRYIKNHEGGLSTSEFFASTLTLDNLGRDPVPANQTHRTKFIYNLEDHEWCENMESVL

[4] = biological target: T4, Solute carrier organic anion transporter family member 4A1 (Homo sapiens, UniProt Q96BD0); assay: as §1; assay type: functional, cell-based; settings: oocyte; how it was run: as §2
T4 sequence (Q96BD0 whole entry): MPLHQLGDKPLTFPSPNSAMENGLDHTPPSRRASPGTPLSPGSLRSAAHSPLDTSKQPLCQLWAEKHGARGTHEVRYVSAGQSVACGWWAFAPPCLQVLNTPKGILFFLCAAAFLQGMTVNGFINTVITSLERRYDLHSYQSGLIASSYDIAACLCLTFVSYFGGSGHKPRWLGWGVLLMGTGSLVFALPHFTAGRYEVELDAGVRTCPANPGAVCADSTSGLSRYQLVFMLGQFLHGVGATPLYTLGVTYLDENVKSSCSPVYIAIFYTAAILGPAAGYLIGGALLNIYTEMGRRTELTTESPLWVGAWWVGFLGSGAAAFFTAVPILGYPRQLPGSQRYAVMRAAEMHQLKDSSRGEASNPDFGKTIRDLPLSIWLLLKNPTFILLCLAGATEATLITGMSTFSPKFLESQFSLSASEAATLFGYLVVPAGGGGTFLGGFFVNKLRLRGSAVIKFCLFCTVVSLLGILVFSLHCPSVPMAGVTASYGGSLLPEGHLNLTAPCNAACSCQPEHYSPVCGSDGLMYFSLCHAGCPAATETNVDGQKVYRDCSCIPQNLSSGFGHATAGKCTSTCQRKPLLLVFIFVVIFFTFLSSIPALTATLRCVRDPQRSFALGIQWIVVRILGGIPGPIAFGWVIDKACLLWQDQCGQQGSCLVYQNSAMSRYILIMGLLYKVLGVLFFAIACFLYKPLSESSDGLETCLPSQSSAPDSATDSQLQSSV

[5] = biological target: T5, Solute carrier organic anion transporter family member 1A2 (Homo sapiens, UniProt P46721); assay: as §1; assay type: functional, cell-based, Oocyte; how it was run: as §2
T5 sequence (P46721 whole entry): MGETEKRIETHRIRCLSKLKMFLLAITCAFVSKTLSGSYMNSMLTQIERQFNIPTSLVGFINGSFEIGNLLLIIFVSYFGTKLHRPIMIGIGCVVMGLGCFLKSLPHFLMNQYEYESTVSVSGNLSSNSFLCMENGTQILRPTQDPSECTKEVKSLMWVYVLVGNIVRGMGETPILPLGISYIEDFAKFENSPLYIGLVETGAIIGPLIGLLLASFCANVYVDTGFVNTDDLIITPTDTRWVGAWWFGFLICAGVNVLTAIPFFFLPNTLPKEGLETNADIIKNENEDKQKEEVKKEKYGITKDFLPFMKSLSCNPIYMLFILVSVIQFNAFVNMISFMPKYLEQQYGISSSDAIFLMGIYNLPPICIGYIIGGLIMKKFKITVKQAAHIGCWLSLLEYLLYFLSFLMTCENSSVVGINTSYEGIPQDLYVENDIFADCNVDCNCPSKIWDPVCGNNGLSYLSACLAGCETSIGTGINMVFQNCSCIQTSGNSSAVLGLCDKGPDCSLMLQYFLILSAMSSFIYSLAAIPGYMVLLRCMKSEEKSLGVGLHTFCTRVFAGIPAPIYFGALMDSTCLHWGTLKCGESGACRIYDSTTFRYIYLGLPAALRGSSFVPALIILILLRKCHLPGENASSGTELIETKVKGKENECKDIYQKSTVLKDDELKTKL

[6] = substrate: CCCCCCCC(=O)CC[C@@H]1[C@@H](C/C=C\CCCC(=O)O)[C@@H](O)C[C@H]1O; assay: as §1; assay type: functional, cell-based, Oocyte; how it was run: as §2

Activity [1]: is not a substrate [(-)]
Activity [2]: is not a substrate [(-)]
Activity [3]: is not a substrate [(-)]
Activity [4]: is not a substrate [(-)]
Activity ([5]; oocyte): is not a substrate [(-)]
Molecule: CCCCCCCC(=O)CC[C@@H]1[C@@H](C/C=C\CCCC(=O)OC(C)C)[C@@H](O)C[C@H]1O [UNOPROSTONE ISOPROPYL]

Activity [1]: is not a substrate [(-)]
Activity [3]: is not a substrate [(-)]
Km ([5]; Xenopus laevis oocytes): 93 µM
Molecule: CCCCCCCC(=O)CC[C@@H]1[C@@H](C/C=C\CCCC(=O)O)[C@@H](O)C[C@H]1O [UNOPROSTONE]

The next lines start with the molecule.

B1: Solute carrier organic anion transporter family member 2B1 (Homo sapiens) (protein)
chain: T2 sequence (O94956 whole entry)
Km [6]: 91 µM

B2: Solute carrier organic anion transporter family member 4A1 (Homo sapiens) (protein)
chain: T4 sequence (Q96BD0 whole entry)
Km [6]: 132 µM
